As a reminder, the Ki is a measure of affinity in units of concentration, obtained from inhibition or displacement. Usually half-life stands for the time needed for the level to fall by half in the phase considered.

The source of these data is ChEMBL document CHEMBL4725476, “Fluorescent Probes for Ecto-5'-nucleotidase (CD73)” (ACS Med Chem Lett, 2020).

Active and inactive are the calls of the source.

In data set [1] the target is T1, 5'-nucleotidase (Homo sapiens, UniProt P21589). In words: Inhibition of CD73 in human MDA-MB-231 cells incubated for 30 mins by anti-CD73 antibody and alexa flour 633 staining based confocal microscopy analysis. Format: cell-based. The essentials: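 MDA-MB-231 cells grown on cover slips were stained with rabbit anti-human CD73 antibody (h5NT-1L), then incubated with Alexa Fluor 633 goat anti-rabbit IgG secondary together with the fluorescein-labelled CD73 inhibitor. Nuclei were counterstained with DAPI. Cell-surface CD73 and probe binding were imaged by confocal microscopy.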
T1 sequence (P21589 whole entry): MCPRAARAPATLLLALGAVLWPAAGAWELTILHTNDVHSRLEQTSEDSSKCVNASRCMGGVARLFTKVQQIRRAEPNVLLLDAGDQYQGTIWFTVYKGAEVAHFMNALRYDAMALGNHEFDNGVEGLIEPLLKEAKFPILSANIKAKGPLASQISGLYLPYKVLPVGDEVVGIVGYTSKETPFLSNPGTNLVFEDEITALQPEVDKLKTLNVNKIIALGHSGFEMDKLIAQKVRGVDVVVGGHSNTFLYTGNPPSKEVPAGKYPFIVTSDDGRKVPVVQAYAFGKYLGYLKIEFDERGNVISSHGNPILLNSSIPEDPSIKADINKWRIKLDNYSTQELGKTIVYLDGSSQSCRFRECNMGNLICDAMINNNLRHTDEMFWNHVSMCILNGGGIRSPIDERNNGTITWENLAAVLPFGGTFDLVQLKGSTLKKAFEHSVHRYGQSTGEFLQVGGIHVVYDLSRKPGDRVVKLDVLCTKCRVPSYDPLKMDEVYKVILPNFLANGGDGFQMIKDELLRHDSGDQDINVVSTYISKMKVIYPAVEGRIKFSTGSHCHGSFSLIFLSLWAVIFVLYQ

For data set [2], the target named is T2, 5'-nucleotidase (Mus musculus) (UniProt Q61503).
T2 sequence (whole entry): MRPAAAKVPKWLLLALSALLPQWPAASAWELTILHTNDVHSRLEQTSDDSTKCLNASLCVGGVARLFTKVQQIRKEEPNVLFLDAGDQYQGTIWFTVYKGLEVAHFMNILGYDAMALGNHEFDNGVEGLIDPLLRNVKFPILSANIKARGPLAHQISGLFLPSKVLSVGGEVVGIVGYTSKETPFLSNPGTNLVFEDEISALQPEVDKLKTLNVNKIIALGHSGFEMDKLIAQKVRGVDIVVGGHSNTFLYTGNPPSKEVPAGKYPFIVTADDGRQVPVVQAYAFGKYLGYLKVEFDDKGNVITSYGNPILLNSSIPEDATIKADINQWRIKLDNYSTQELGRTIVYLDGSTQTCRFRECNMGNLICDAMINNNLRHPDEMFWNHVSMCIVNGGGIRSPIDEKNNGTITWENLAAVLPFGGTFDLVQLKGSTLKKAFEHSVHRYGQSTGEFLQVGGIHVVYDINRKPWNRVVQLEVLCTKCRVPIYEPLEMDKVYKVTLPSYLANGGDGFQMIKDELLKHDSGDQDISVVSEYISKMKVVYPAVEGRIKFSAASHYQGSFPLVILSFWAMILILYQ
Put plainly: Inhibition of CD73 in C57BL/6 mouse retina incubated for 1 hr by microscopic analysis. Type of data set: tissue-based. In outline: (§1)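 Eyeballs enucleated from wild-type and CD73 knockout mice (targeted gene disruption). Free-floating vibratome-cut eye sections costained with rabbit anti-rat CD73 and chicken anti-vimentin antibodies. Then incubated with fluorochrome-conjugated second-stage antibodies together with fluorescein-labeled inhibitor. Nuclei counterstained with DAPI; read by immunofluorescence microscopy.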

For another data set, the system named is Retina. Put plainly: Effect on C57BL/6 mouse retina with CD73-/- deficient incubated for 1 hr by microscopic analysis. Type of data set: ADME, tissue-based. In outline:
as §1

Another data set deals with MDA-MB-231. Put plainly: Cytotoxicity against human MDA-MB-231 cells assessed as reduction in cell growth at 10000 nM incubated for 24 hrs by FACS analysis. Type of data set: cell-based. The following applies: mda-mb-231, 24 h, 10 µM. (Flow cytometry measures light scatter and fluorescence of single cells or particles in a stream.)
In data set [3] the target is T1, 5'-nucleotidase. In words: Inhibition of recombinant human C-terminal His-tagged CD73 (27 to 549 residues) expressed in Sf9 cells using [2,8-3H]-AMP as substrate incubated for 25 mins by scintillation counting method. In outline: (§2)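 Radiometric CD73 assay using [3H]AMP substrate. Enzyme sources: human and rat recombinant soluble CD73 from Sf9 insect cells, or membrane preparations of MDA-MB-231 cells with native CD73. After incubation, unreacted [3H]AMP precipitated with lanthanum chloride and removed by filtration. [3H]adenosine in filtrate quantified by liquid scintillation counting. Full concentration-inhibition curves; Ki from IC50 via Cheng–Prusoff. Means ± SEM of 3 separate experiments.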

A further data set relates to A549. In words: Cytotoxicity against human A549 cells assessed as reduction in cell growth at 1000 nM incubated for 48 hrs by CCK8 assay. Type of data set: cell-based. As to conditions: a549, 48 h, 1 µM. (Formazan colour is commonly taken as a measure of viable cells.)
Data set [4] has as its target T3, Ectonucleoside triphosphate diphosphohydrolase 3 (Homo sapiens) (UniProt O75355).
T3 sequence (whole entry): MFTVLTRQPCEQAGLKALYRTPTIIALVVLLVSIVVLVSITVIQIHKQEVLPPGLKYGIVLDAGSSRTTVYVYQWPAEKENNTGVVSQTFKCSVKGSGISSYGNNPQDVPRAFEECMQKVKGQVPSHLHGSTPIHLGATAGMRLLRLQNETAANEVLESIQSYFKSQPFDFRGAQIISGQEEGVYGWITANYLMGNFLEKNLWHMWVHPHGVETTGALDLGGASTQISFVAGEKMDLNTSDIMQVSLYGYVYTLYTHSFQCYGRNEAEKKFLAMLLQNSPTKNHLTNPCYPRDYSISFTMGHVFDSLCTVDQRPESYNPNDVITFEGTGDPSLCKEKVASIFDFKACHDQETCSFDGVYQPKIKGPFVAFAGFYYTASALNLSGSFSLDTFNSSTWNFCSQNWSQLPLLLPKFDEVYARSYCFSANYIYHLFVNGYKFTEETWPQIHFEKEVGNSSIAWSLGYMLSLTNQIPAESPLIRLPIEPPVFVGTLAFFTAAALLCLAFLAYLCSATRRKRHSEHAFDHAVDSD
Put plainly: Inhibition of human NTPDase 3 expressed in […] cells using ATP as substrate at 50 uM incubated for 5 mins followed by substrate addition and measured after 30 mins by capillary electrophoresis method. Type of data set: cell-based.

The target in data set [5] is T1, 5'-nucleotidase. In words: Inhibition of CD73 in human MDA-MB-231 cells using [2,8-3H]-AMP as substrate incubated for 25 mins by scintillation counting method. Format: cell-based. In outline:
as §2

Data set [6] is described as follows: Selectivity index, ratio of Ki for rat C-terminal His-tagged CD73 expressed in Sf9 cells to Ki for recombinant human C-terminal His-tagged CD73 (27 to 549 residues) expressed in Sf9 cells. In outline: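 Ki values were measured in a radiometric assay with [3H]AMP substrate against rat and human recombinant soluble CD73 expressed in Sf9 insect cells. Residual [3H]AMP was precipitated with lanthanum chloride and removed by filtration, and [3H]adenosine was quantified by liquid scintillation counting. Ki came from full-curve IC50 via Cheng–Prusoff, 3 separate experiments. The ratio is rat Ki over human Ki.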

A short description of data set [7]: Metabolic stability in human liver microsomes assessed as half life measured for 60 mins. Type of data set: ADME, Microsome. In outline: (§3)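 Stability of the probe tested by incubation with human liver microsomes. Intrinsic clearance expressed per mg microsomal protein; half-life derived from the clearance.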
(Liver microsomes are vesicles of endoplasmic reticulum, rich in cytochrome P450 enzymes.)

The target in data set [8] is T4, 5'-nucleotidase (Rattus norvegicus, UniProt P21588).
T4 sequence (P21588 whole entry): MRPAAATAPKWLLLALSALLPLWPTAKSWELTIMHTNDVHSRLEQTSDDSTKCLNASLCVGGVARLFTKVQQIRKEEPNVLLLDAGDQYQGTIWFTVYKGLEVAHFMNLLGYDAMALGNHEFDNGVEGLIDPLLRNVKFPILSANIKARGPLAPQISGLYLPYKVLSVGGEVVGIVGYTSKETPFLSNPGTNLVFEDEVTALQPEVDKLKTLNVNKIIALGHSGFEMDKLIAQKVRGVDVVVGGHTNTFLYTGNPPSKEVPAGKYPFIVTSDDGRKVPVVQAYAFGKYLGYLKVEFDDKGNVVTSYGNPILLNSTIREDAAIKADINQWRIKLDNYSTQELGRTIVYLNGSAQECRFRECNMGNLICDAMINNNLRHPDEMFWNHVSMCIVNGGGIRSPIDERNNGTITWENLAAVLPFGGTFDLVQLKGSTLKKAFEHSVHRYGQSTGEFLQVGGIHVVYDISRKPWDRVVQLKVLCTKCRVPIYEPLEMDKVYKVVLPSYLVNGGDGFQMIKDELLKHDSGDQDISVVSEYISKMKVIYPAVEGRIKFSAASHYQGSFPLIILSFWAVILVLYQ
In words: Inhibition of recombinant rat CD73 expressed in Sf9 cells using [2,8-3H]-AMP as substrate incubated for 25 mins by scintillation counting method. In outline: as §2

Data set [9] addresses T5, Ectonucleoside triphosphate diphosphohydrolase 8 (Homo sapiens) (UniProt Q5MY95).
T5 sequence (whole entry): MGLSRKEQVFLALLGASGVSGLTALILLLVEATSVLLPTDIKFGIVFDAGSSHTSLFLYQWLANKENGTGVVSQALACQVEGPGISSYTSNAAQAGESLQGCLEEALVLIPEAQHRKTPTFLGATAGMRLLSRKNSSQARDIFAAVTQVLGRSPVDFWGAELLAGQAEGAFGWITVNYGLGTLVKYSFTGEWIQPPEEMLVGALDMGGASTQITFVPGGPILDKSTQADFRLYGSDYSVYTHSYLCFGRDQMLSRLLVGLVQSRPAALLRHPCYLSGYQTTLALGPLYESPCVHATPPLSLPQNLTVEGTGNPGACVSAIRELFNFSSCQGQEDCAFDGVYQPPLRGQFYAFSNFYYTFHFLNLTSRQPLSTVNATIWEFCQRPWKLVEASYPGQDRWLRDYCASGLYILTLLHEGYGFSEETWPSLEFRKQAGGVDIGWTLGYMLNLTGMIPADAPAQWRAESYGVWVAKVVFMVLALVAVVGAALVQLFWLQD
In words: Inhibition of human NTPDase 8 expressed in […] cells using ATP as substrate at 50 uM incubated for 5 mins followed by substrate addition and measured after 30 mins by capillary electrophoresis method. Type of data set: cell-based.

Data set [10] addresses T6, Ectonucleoside triphosphate diphosphohydrolase 2 (Homo sapiens) (UniProt Q9Y5L3).
T6 sequence (whole entry): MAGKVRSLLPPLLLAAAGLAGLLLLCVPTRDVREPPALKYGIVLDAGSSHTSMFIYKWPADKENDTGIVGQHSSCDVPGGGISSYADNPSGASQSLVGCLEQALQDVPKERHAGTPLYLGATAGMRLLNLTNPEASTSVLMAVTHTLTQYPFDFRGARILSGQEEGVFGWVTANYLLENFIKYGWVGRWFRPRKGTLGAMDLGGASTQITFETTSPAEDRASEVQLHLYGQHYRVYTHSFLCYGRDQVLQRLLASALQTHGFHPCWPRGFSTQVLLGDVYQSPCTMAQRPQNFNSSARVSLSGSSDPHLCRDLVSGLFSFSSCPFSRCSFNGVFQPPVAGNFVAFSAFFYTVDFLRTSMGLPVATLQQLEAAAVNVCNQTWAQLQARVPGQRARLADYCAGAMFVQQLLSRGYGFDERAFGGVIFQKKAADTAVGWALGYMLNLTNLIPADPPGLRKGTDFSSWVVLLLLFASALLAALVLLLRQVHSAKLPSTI
Put plainly: Inhibition of human NTPDase 2 expressed in […] cells using ATP as substrate at 50 uM incubated for 5 mins followed by substrate addition and measured after 30 mins by capillary electrophoresis method. Format: cell-based.

The target in data set [11] is P2Y purinoceptor 12 (Homo sapiens) (UniProt Q9H244). Put plainly: Effect on human P2Y12 expressed in […] cells assessed as beta arrestin recruitment at 10 uM by beta-arrestin assay. As to conditions: CHO-K1. Type of data set: functional, cell-based.
P2Y purinoceptor 12 (Homo sapiens), sequence (Q9H244 whole entry): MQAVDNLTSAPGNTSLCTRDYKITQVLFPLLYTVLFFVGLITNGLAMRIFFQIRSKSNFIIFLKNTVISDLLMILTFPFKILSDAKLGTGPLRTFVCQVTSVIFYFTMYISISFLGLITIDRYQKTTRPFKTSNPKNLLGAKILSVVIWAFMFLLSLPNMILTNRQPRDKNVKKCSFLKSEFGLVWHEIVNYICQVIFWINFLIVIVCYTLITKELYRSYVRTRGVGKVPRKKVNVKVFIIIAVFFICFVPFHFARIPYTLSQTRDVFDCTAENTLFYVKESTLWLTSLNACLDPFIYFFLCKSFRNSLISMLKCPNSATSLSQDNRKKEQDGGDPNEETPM
Data set [12] is described as follows: Metabolic stability in human liver microsomes assessed as intrinsic clearance measured for 60 mins. Type of data set: ADME, Microsome. The following applies: read-out: CLH. The essentials:
as §3

Data set [13] addresses T7, Ectonucleoside triphosphate diphosphohydrolase 1 (Homo sapiens) (UniProt P49961).
T7 sequence (whole entry): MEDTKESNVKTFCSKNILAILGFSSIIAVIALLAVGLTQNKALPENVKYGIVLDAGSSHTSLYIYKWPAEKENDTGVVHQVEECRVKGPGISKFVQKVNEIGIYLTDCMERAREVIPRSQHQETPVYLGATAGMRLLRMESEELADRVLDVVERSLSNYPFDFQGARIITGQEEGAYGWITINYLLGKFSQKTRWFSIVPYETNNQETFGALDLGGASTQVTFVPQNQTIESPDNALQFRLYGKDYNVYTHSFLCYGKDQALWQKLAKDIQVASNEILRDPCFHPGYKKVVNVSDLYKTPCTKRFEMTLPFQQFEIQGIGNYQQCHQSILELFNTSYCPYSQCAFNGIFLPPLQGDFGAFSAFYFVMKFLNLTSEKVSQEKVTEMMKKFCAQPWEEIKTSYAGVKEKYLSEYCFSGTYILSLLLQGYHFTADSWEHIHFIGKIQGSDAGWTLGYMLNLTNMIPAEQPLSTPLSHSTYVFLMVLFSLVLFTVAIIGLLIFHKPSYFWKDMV
Put plainly: Inhibition of human NTPDase 1 expressed in […] cells using ATP as substrate at 50 uM incubated for 5 mins followed by substrate addition and measured after 30 mins by capillary electrophoresis method. Type of data set: cell-based.

On to `O=C(NCCOCCOCCNC(=O)c1ccc2c(c1)C1(OC2=O)c2ccc(O)cc2Oc2cc(O)ccc21)c1ccc(CNc2ncnc3c2ncn3[C@@H]2O[C@H](COP(=O)(O)CP(=O)(O)O)[C@@H](O)[C@H]2O)cc1`, for which the inhibition result (at 5'-nucleotidase [1]; in data set [2]) was “Active” throughout. Moreover, the Activity entry in the data set with Retina, in the data set with MDA-MB-231 and in the data set on A549 was “Non-Toxic” each time. The inhibition constant Ki at 5'-nucleotidase [3] amounted to 12.6 nM.
In the case of `O=C(NCCCCCCNC(=O)c1ccc2c(c1)C1(OC2=O)c2ccc(O)cc2Oc2cc(O)ccc21)c1ccc(CNc2ncnc3c2ncn3[C@@H]2O[C@H](COP(=O)(O)CP(=O)(O)O)[C@@H](O)[C@H]2O)cc1`, the inhibition result in data set [4], in [9], in data set [10] and in data set [13] was “inactive” in each case. In addition, the inhibition result (on 5'-nucleotidase [1]; in [2]) was “Active” each time. Moreover, the Ki at 5'-nucleotidase [5] was determined as 4.59 nM; on 5'-nucleotidase [8] it was 26 nM; at 5'-nucleotidase [3] it was 2.98 nM. In addition, the Ratio Ki in data set [6] worked out at 8. Moreover, the half-life in data set [7] was determined as 1.93 h. In data set [11], the outcome was inactive. Further, the Activity result in the data set with Retina, with MDA-MB-231 and in the data set with A549 was “Non-Toxic” each time. Further, the microsomal CLint in data set [12] came to 12 µL/min/mg.
